Screens deposited in PubChem by several laboratories.
In the library only some 2.6% were active in any assay of this set; here they are far more common.
SENP1 FRET inh: human SENP1 catalytic domain inhibitors, primary screen, biochemical, FRET, uHTS | recombinant SENP1 catalytic domain, CyPet-SUMO1-YPet FRET cleavage | inhibition, % at 10 µM | 0.21% of 360,000 active | AID 624204, 2012;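 active = inhibition at least 30% at 10 µM, raw YFP signal under a set limit, fluorescence ratio 0.5 to 1.5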
Target sequence (Q9P0U3 419-644 limits assumed): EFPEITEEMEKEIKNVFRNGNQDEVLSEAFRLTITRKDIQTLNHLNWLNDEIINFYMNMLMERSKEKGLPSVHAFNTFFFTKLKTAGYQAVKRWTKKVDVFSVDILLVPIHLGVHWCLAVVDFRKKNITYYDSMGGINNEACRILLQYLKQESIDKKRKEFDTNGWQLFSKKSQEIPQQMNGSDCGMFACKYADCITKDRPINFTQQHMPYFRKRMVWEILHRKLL
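Test system: hSENP1 catalytic domain, recombinant; Amount: 20 pM final SENP1 enzyme; Medium: Tris pH 8 buffer plus EDTA, NaCl, BME, BSA, NP40, catalase; Schedule: 50 min enzyme reaction, room temperature, light-protected; Technique: FRET fluorescence in CFP and YFP emission channels; Controls: no-enzyme wells low, DMSO-plus-enzyme wells high control.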
Platelet DG rel: inhibitors of platelet dense granule secretion, primary screen, cell-based, MLPCN, human platelets | 0.22% of 300,000 active | AID 1663, 2009 | inhibition, %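 (compounds screened at 7.5 µM in platelet-rich plasma)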 | human platelet-rich plasma, SFLLRN dense granule ATP release, luminescence;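 active = mean replicate score, as percent of positive control, at or above 50; inconclusive = mean below 50 but at least one replicate at or above 50; inactive = mean and every replicate below 50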
SENP7 block: SENP7 protease inhibitors, primary screen, biochemical, luminescence, uHTS | inhibition, % at 5 µM | 1.5% of 330,000 active | recombinant SENP7, Z-RLRGG-aminoluciferin luminescence, 40 min | Sentrin-specific protease 7 (Homo sapiens), Q9BQF6;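 active = inhibition above about 50% at the single test dose, limit read from the data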
SENP8 block-1: human SENP8 protease inhibitors, primary screen, biochemical, fluorescence, Nedd8 protein substrate, uHTS. recombinant SENP8. inhibition, % at 20 µM. 0.64% of 360,000 active; in the data active = inhibition mostly above about 40%, no sharp cut-off; inactive = mostly below about 27%
Target sequence (Q96LD8 whole entry, looked up): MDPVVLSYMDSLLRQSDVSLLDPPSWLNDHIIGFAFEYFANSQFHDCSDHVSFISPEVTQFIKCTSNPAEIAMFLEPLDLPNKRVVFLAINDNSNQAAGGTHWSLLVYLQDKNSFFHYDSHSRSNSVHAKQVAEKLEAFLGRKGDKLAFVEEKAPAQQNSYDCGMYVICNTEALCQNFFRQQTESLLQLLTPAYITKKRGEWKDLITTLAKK
SENP6 block: SENP6 protease inhibitors, primary screen, biochemical, luminescence, uHTS. Sentrin-specific protease 6 (Homo sapiens), Q9GZR1. Recombinant SENP6 catalytic domain, aminoluciferin luminescence. inhibition, % at 10 µM. 1.8% of 330,000 active;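 active = inhibition above about 50% at the single tested dose, limit read from the data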
SENP8 block-2: SENP8 protease inhibitors, primary screen, biochemical, luminescence; Sentrin-specific protease 8 (Homo sapiens), Q96LD8; purified SENP8, Z-RLRGG-aminoluciferin cleavage; inhibition, % at 10 µM; 1.2% of 330,000 active; in the data active = inhibition above about 50%
A number is an active result; – = inactive; ? = inconclusive; · = no result shown.

SMILES	SENP1 FRET inh	Platelet DG rel	SENP7 block	SENP8 block-1	SENP6 block	SENP8 block-2
O=C1/C(=C\c2ccco2)SC(=S)N1c1ccc(O)cc1	–	–	–	–	–	–
O=C1c2ccccc2-c2onc3c(N4CCN(CCO)CC4)cc(N4CCN(C(=O)c5ccco5)CC4)c1c23	32	–	–	75	–	–
O=C(C[C@@H]1C[C@H]2c3cc(NC(=O)c4cccnc4)ccc3O[C@H]2[C@H](CO)O1)NCc1ccc(Oc2ccccc2)cc1	–	·	·	–	·	·
CC1(C)Cc2c(sc(NC(=O)C(=O)N3CCN(CCO)CC3)c2C(N)=O)CO1	–	–	–	–	–	–
CN1C(=O)/C(=C/c2cc(N=Nc3ccccc3)ccc2O)SC1=S	–	–	–	39	–	–
CCOC(=O)c1cnc2c(-c3cccc(Br)c3)cnn2c1C	–	–	55	–	–	–
CC(C)CC(=O)Nc1ccccc1N1CCCC1	–	–	–	–	–	–
CC(C)c1ccc(NC(=O)c2cc(-c3cc(F)ccc3OCC3CCCO3)n[nH]2)cc1 (stereo not drawn)	–	·	·	–	·	·
CC1CCc2c(sc3ncnc(SC(C)C(=O)NCC4CCCO4)c23)C1 (stereo not drawn)	–	–	–	–	–	–
CC(=O)n1c2ccccc2c2nc(NC(C)C)sc21	–	–	–	–	–	–
O=C(CSc1ccccc1)Nc1ccc(-c2nc3ccccc3[nH]2)cc1	–	–	–	–	–	–
COCc1cc(C)nc(SCC[N+](C)(C)CC(=O)c2ccc(Br)cc2)c1C#N	–	51	–	–	–	–
COc1ccc(/C=C\c2nc(=O)c3ccccc3o2)cc1	–	–	63	–	72	66
Cc1c(C(=O)Nc2ccc(Nc3ccccc3)cc2)cccc1[N+](=O)[O-]	–	–	–	–	–	–
CCN(CC)CCNc1cc(C)nc2c1C(=O)C(=O)C=C2N1CCCCC1	–	–	–	55.6	–	–
CC(C)Nc1nc(NC(C)(C)C)nc(Oc2ccc(=O)n(-c3ccccc3)n2)n1	–	60	–	–	–	–
COc1ccc(OCCCC(=O)OC(C)C(=O)Nc2ccc(NC(C)=O)cc2)cc1 (stereo not drawn)	–	57	–	–	–	–
O=S(=O)(/N=C/c1c(O)ccc2ccccc12)c1ccccc1	–	–	–	–	–	–
CCCNC(=O)c1cc2c(c(-c3cccc(-c4ccccc4F)c3)n1)[C@@H](CCO)N(C(=O)CC1CC1)C2	–	·	·	–	·	·
CN(C(=O)CSc1cn(CC(=O)N2CCOCC2)c2ccccc12)c1ccccc1	–	–	–	–	–	–
CC1=NN(Cc2ccccc2)C(=O)/C1=C\c1ccc(N(C)C)cc1	–	–	–	40.0	–	–
Cc1ccc(N2C(=O)[C@@H]3[C@H](C2=O)C2c4ccccc4C=CN2[C@@H]3C(=O)c2ccco2)c(C)c1 (stereo partly drawn)	–	–	51	–	–	–
Cc1[nH]n(-c2ccccc2)c(=O)c1N=Nc1ccc2c(c1)OCO2	–	–	–	46.0	–	–
Fc1ccc(NC(=S)Nc2ccccc2Cl)cc1	–	–	–	–	–	–
C/C(=N\NC(=O)COc1ccc2ccccc2c1)c1cccs1	–	–	–	–	–	–
SMILES	SENP1 FRET inh	Platelet DG rel	SENP7 block	SENP8 block-1	SENP6 block	SENP8 block-2
Cc1cccc(N2CCN(C3C(=O)Nc4ccccc4-n4nnnc43)CC2)c1C (stereo not drawn)	–	·	·	–	·	·
Clc1ccc2[nH]c(-c3ccccc3)cc2c1	–	·	60	–	70	62
O=C1c2ccccc2C(=O)c2c1cccc2N1CCCC1	–	–	·	46	·	·
CCc1nc2c(OCc3c(C)noc3C)cccn2c1N(C=O)Cc1ccccc1	–	·	·	–	·	·
O=c1/c(=C\c2cc([N+](=O)[O-])cc([N+](=O)[O-])c2O)sc2nc3ccccc3n12	91.3	·	–	–	–	–
CCn1c(SCC(=O)N(C)c2c(N)n(Cc3ccccc3)c(=O)[nH]c2=O)nc2ccccc21	–	59.2	–	–	–	–
Cc1cccc2nc(COc3ccc4ccccc4c3Br)cn12	–	–	–	–	56.8	–
O=C1c2cccc(NCCNCCO)c2C(=O)c2cccc(NCCNCCO)c21	–	·	·	44	·	·
